Measurements: ChEMBL document CHEMBL1148645, “Imino-tetrahydro-benzothiazole derivatives as p53 inhibitors: discovery of a highly potent in vivo inhibitor and its action mechanism” (J Med Chem, 2006)
Each block holds one compound with its values, some of them ahead of it. Calls of active or inactive are those of the source. The rule behind the calls is not given here.

Key:
Cortical neurone = assay: Inhibition of etoposide-induced death of mouse E15.5 cortical neurones; assay type: functional
In short: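 Primary cortical neurons from E15 wild-type mouse embryos were exposed to etoposide at 1.25 and 2.5 µM, with compound alongside DMSO. Etoposide alone served as the control. Live cells were stained with calcein-AM for 45 min, quenched with hemoglobin, and whole wells were imaged and counted automatically. Survival is relative to untreated cultures set to 100%. At least six independent experiments were run, each in triplicate.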

Mus musculus = organism: Mus musculus; assay: Toxicity against mouse E15.5 cortical neurones at 10 uM; details: in vitro
In short: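 E15 mouse primary cortical neurons were cultured in neurobasal/B27 and exposed to compound at 10 µM. Live cells were counted after calcein-AM staining, with hemoglobin quench and whole-well imaging. Each experiment was repeated at least six times.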

[1] = target: Cellular tumor antigen p53 (Mus musculus) (UniProt P02340); assay: Inhibition of p53-mediated increase in p21/WAF1 level at 30 nM; assay type: functional; details: filed as antagonist
Chain of Cellular tumor antigen p53 (Mus musculus) (P02340 whole entry): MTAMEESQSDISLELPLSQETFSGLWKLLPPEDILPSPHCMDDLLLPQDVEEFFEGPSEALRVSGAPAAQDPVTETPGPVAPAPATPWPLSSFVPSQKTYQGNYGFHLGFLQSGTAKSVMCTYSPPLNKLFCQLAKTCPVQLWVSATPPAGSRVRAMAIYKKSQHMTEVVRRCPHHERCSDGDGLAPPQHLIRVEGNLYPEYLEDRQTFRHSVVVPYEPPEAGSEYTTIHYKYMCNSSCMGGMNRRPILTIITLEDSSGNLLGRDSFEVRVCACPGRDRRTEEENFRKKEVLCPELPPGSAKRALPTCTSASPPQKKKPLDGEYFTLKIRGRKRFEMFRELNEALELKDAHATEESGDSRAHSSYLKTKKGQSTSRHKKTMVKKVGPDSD
In short: (§1)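 Wild-type E15 mouse cortical neurons were kept 3 days in vitro in neurobasal/B27 and treated with etoposide to trigger p53 activation. Time-course and concentration-dependent experiments were run. p21/WAF1 protein was detected by western blot of total extracts made in boiling SDS/Tris buffer.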

Rattus norvegicus [2] = organism: Rattus norvegicus; assay: Protection against axotomy-induced RGC apoptosis in Wistar rat intravitreally injected with 0.06 uM; assay type: functional
In short: (§2)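 Adult male Wistar rats (300-400 g) had the optic nerve transected, and RGCs were retrogradely labeled with FluoroGold placed on the stump. Compound or vehicle (DMSO 2%), 3 µL, was injected intravitreally on days 0, 3 and 7. Eyes were taken on day 14 and retinas flat-mounted. FG-positive RGCs were counted blind in fields at three eccentricities. Groups had n = 3-6, with DMSO as baseline; results are given as mean ± sem.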

Rattus norvegicus [3] = organism: Rattus norvegicus; assay: Protection against axotomy-induced RGC apoptosis in Wistar rat intravitreally injected with 6 uM; assay type: functional; in short: as §2
[4] = target: Cellular tumor antigen p53 (Mus musculus) (UniProt P02340); assay: Inhibition of p53-mediated increase in p21/WAF1 level at 300 nM; assay type: functional; details: filed as antagonist; in short: as §1

Structure (SMILES): Br.N=c1sc2c(n1CC(=O)c1ccc([N+](=O)[O-])cc1)CC1CCCCC1C2 (stereo not given)
Activity (Cortical neurone): Active
Activity (Mus musculus): Non-toxic

Activity [1]: Antagonist
Structure (SMILES): O=[N+]([O-])c1ccc(-c2cn3c4c(sc3n2)CCCC4)cc1
EC50 (Cortical neurone; read-out: ED50 (the source's name)): 30 nM
Activity (Rattus norvegicus [2]; in the assay text read “6 uM” for “0.06 uM”): inactive
Activity (Rattus norvegicus [3]): inactive
Activity (Mus musculus): Non-toxic

Structure (SMILES): Br.Cc1ccc(C(=O)Cn2c3c(sc2=N)CC2CCCCC2C3)cc1 (stereo not given)
Activity (Cortical neurone): inactive
Activity (Mus musculus): Non-toxic

Structure (SMILES): Br.COc1ccc(C(=O)Cn2c3c(sc2=N)CCCC3)cc1
Activity (Cortical neurone): inactive
Activity (Mus musculus): Non-toxic

Structure (SMILES): Br.Cc1ccc(C(=O)Cn2c3c(sc2=N)CCCCC3)cc1
Activity (Cortical neurone): inactive
Activity (Mus musculus): Non-toxic

Activity [4]: Antagonist
Structure (SMILES): Br.N=c1sc2c(n1CC(=O)c1ccc([N+](=O)[O-])cc1)CCCC2
Activity (Cortical neurone): Active
Activity (Rattus norvegicus [2]): 150%
Activity (Mus musculus): Non-toxic

Activity [4]: Antagonist
Structure (SMILES): Br.Cc1ccc(C(=O)Cn2c3c(sc2=N)CCCC3)cc1
Activity (Cortical neurone): Active
Activity (Rattus norvegicus [2]): 98%
Activity (Rattus norvegicus [3]): 131%

Structure (SMILES): Br.N=c1sc2c(n1C/C(=N/O)c1ccc([N+](=O)[O-])cc1)CCCC2
Activity (Cortical neurone): inactive
Activity (Mus musculus): Non-toxic

Structure (SMILES): Br.COc1ccc(C(=O)Cn2c3c(sc2=N)CC2CCCCC2C3)cc1 (stereo not given)
Activity (Mus musculus): Non-toxic

Structure (SMILES): O=[N+]([O-])c1ccc(-c2cn3c4c(sc3n2)CC2CCCCC2C4)cc1 (stereo not given)
Activity (Mus musculus): Non-toxic
